# This is a sample that favours compounds with a hit; in the whole collection about 3.1% have one here.
# RBBP9 inh: blocks human serine hydrolase RBBP9; O75884; recombinant RBBP9, FP-Rh probe fluorescence polarization; inhibition, % at 7.94 µM; 220,000 compounds, 0.2% hits; AID 1515;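 active = inhibition above the campaign mean of all tested compounds plus 3 SD, cut at about 14% in these data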;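 also: plate controls were DMSO wells with RBBP9 for no effect and wells lacking RBBP9 protein for full effect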
#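 Material: RBBP9 protein. Amount: RBBP9 at 2.5 µM in dispensed solution, before mixing. Schedule: 30 min then 45 min, 25 °C. Medium: Tris buffer pH 8.0, NaCl, Pluronic. Measured by: fluorescence polarization. Measure: percent inhibition from mP, scaled between DMSO and no-protein wells. Replication: one well per compound.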
# LEDGF integ inh: blocks HIV-1 LEDGF/p75-dependent DNA integration; TR-FRET IN-LEDGF/p75 DNA integration, Eu/Cy5; inhibition, % at 3.7 µM; 370,000 compounds, 0.64% hits; AID 743269;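 active = inhibition above the screen-wide mean plus 3 SD, cut at about 13% in these data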;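 also: signal is the Cy5 over europium emission ratio at 671 and 618 nm; 0% = plate median of compound wells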
# MBD2 DNA inh: blocks human MBD2 binding to methylated DNA. Q9UBB5. TR-FRET, MBD2 binding to methylated oligonucleotide. inhibition, % at 4.4 µM. 370,000 compounds, 0.31% hits. AID 686964; in the data active = inhibition above about 13%
# PRMT1 inh: PRMT1 (human) inhibition, primary screen. recombinant PRMT1, activity-based probe fluorescence polarization. inhibition, % at 2.79 µM. 370,000 compounds, 1.3% hits. AID 652257;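 active = inhibition above about 21% made by adding two undisclosed values, limit read from the data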
# UHRF1 binding: UHRF1 methyl-DNA binding inhibition; inhibition, % at 4.4 µM; 370,000 compounds, 0.75% hits; UHRF1 binding to methylated oligo, TR-FRET; in the data active = inhibition above about 21%;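 also: UHRF1 SRA domain binding a hemimethylated CpG hairpin DNA probe; 0% = median of test compound wells and 100% = reference inhibitor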
# ABHD5-PLIN5 inh: ABHD5-PLIN5 protein interaction inhibition; Split G. princeps luciferase complementation, luminescence, 4 h; 360,000 compounds, 0.78% hits; inhibition, % at 4 µM; Q00G26+Q8WTS1;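 active = inhibition above the mean inhibition across every tested compound plus 3 SD, cut at about 22% in these data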;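 also: 0% = DMSO only wells and the 100% control is not disclosed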
# Target sequence (Q00G26 whole entry, looked up): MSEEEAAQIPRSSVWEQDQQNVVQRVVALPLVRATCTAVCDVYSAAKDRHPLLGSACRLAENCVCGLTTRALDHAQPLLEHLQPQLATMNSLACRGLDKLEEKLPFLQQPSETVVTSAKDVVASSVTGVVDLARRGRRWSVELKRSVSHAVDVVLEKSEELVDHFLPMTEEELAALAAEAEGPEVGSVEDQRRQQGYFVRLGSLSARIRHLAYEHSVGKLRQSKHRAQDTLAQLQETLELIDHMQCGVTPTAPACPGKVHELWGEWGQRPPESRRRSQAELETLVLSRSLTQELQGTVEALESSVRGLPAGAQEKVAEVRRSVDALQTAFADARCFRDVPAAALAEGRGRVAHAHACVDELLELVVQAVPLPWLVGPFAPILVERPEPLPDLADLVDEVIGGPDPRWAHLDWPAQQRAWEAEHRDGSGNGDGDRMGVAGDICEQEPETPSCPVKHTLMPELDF
# Target sequence (Q8WTS1 whole entry, looked up): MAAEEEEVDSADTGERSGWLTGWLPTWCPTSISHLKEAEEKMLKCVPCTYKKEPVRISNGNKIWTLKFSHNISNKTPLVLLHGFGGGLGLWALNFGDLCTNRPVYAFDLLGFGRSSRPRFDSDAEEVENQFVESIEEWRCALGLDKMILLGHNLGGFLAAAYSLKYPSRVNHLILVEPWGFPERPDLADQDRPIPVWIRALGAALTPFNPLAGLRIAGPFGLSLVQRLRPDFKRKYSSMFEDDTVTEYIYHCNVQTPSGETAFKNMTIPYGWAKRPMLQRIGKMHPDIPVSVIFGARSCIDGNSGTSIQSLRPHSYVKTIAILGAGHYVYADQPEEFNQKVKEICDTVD
# Numbers without * were called inactive; · = not tested or not shown.
SMILES,RBBP9 inh,LEDGF integ inh,MBD2 DNA inh,PRMT1 inh,UHRF1 binding,ABHD5-PLIN5 inh
COC(=O)C1=C(C)N(Cc2ccccc2C(F)(F)F)C(=NCc2ccccc2C(F)(F)F)NC1c1ccc(C(F)(F)F)cc1 (configuration not stated),·,2.4,-4.8,-0.7,-0.6,·
CC1(C)CC(=O)C=C(C#CC2CC2)C1,·,-1.0,6.1,1.5,22.9*,·
CCC(=O)c1ccc(OCc2ccc(C(=O)c3ccccc3)cc2)cc1,-3.0,-1.4,9.2,0.0,22.5*,-2.5
CCOC(=O)C(N)CSC1CC(=O)N(CCc2ccccc2)C1=O (configuration not stated),·,1.6,-4.0,21.9*,-3.6,-0.8
Cc1ccc(S(=O)(=O)NC(=O)Nc2ccc(N(C)C)cc2)cc1,·,26.5*,-2.5,25.9*,4.1,-1.6
CC(C)(C)Cc1c(-c2ccccc2)nc2ccc(Cl)cn12,·,-3.9,8.9,2.8,20.9*,-5.5
CCOC(=O)C1CCN(CC(O)COCc2ccc(Cl)cc2)CC1 (configuration not stated),·,-1.3,3.1,-1.2,-3.0,2.0
O=C(NCCCN1CCCC1)c1ccc2c(c1)N(Cc1ccc(F)cc1)C(=O)c1ccccc1S2=O (configuration not stated),·,0.5,0.8,-0.3,-0.1,4.8
COc1ccc(C2N(C(=O)c3ccccc3)CCN2C(=O)c2ccc(C)cc2)cc1 (configuration not stated),0.6,-0.6,-2.8,-4.8,-1.9,3.2
COc1cc2c(c(OC)c1OC)C1(CCCCC1)CC2NCC=C(C)C (configuration not stated),·,-0.5,-1.8,-0.6,-1.2,·
Clc1ccc(-c2nnc(SCc3cccc4ccccc34)n2Cc2ccco2)cc1,·,4.7,1.9,2.8,2.8,·
CC(CCN1CCC(C(O)(c2ccccc2)c2ccccc2)CC1)Oc1cccc(Cl)c1 (configuration not stated),·,-1.8,-4.0,-4.5,-1.6,·
CC(C)C[C@@H](CNCC(=O)[C@H](CC(=O)O)NC(=O)c1[nH]cnc1C(=O)N[C@H](CN)CC(C)C)NC(=O)c1nc[nH]c1C(=O)N[C@@H](C)C(=O)O,·,-2.0,12.3,3.2,22.2*,8.7
COc1ccccc1CNC(=O)N(CCc1c(C)[nH]c2ccccc12)Cc1cccs1,·,-2.6,-3.0,0.4,3.5,·
COC(=O)[C@]12C[C@H](CC(=O)N3CCN(C(=O)C4CC4)CC3)C(=O)N(CCc3ccc(OC)c(OC)c3)C1=C[C@H](C1CCCC1)O[C@@H]2C,·,-1.1,4.2,0.6,0.4,·
COC(=O)C1CN(CCc2ccccc2)CCS(=O)(=O)N1Cc1ccccc1F (configuration not stated),·,4.5,-2.1,-10.2,-1.3,·
CCOc1ccc(C(=O)CC(C(=O)O)N2CCN(Cc3ccccc3)CC2)cc1 (configuration not stated),·,·,·,·,·,95.3*
COc1ccc(S[C@]2(C(=O)N3CCOCC3)CC(=O)N(c3ccc(Cl)cc3)[C@@H]2c2ccc(OC)cc2)cc1,·,-0.7,1.9,4.8,2.5,·
Cc1cc(/C=N/N2CCN(C)CC2)c(C)n1-c1ccc(Cl)cc1,-3.1,0.6,3.4,-6.2,30.3*,7.0
O=C(Nc1ncc2c(n1)CC(c1ccco1)CC2=O)c1ccccc1 (configuration not stated),2.2,-0.1,-7.1,0.2,-1.5,2.5
O=c1cc(O)n(C2CCCCCC2)c(=O)[nH]1,·,-0.8,-2.0,24.1*,-3.5,-23.3
O=C(CN(C(=O)c1csnn1)c1ccc(Cl)cc1)NCc1ccc2c(c1)OCO2,·,0.7,-3.5,-1.2,-1.2,-8.9
O=C(O)c1c2c(nc3ccccc13)/C(=C/c1ccc(O)cc1)CC2,-12.1,9.8,11.3,12.1,36.8*,7.4
S=C(c1ccc(Cl)cc1)N1CCN(Cc2ccccc2)CC1,-2.4,2.4,-4.2,1.1,-1.4,-3.4
COc1ccc(S(=O)(=O)/N=C2\C=C(Nc3ccc(O)cc3)C(=O)c3ccccc32)cc1,·,65.4*,-5.5,3.5,-0.3,-6.6
SMILES,RBBP9 inh,LEDGF integ inh,MBD2 DNA inh,PRMT1 inh,UHRF1 binding,ABHD5-PLIN5 inh
COC(=O)c1ccc(=O)c2nc3/c(=C/O)c(O)cc(=O)c3[nH]c12,7.7,51.8*,6.5,28.7*,21.1*,3.2
CCCc1nc2ccc(Br)cn2c1Cc1ccccc1,·,3.6,3.9,-3.5,23.0*,-0.5
O=C(O)c1cc(-c2ccco2)nc2ccccc12,-6.8,7.5,2.6,23.5*,17.6,9.8
COC(=O)[C@]12C[C@H](CC(=O)NCCCCc3ccccc3)C(=O)N(Cc3ccccc3)C1=C[C@H](COCc1ccccc1)O[C@@H]2C,·,-4.4,-2.7,4.6,1.2,·
COC(=O)[C@]12CCCCC=C1N(CCC1=CCCCC1)C(=O)[C@H](CC(=O)NCc1cccc3ccccc13)C2,·,-2.0,5.8,-2.1,20.7*,1.9
CCCCc1c(Cc2cccc(F)c2)ncn1CCc1ccccc1OC,·,10.3,4.9,-8.8,21.2*,-4.5
COC(=O)C1=C(C)N(Cc2ccc(C(F)(F)F)cc2)C(=NCc2ccccc2)NC1c1ccc(C(F)(F)F)cc1 (configuration not stated),·,-3.7,0.4,2.3,2.5,·
CCC(=O)N(CC)C1=C(O)c2ccccc2C(=O)C1=O,7.8,3.7,-8.4,53.4*,-9.8,-32.6
O=[N+]([O-])c1ccc(C=Nc2ccccc2)cc1,·,2.5,-1.8,0.0,-2.2,-6.8
O=C(Nc1cccc(C(F)(F)F)c1)OCCCN1CCC2(CCC(c3ccccc3)CC2)C1=O (configuration not stated),·,2.9,-0.5,-5.8,4.0,·
CCc1ccc(CN2CCC(C(=O)Nc3ccc(Oc4ccccc4)nc3)CC2)o1,·,1.8,-3.5,-2.8,42.8*,-9.2
Cc1ccc(S(=O)(=O)Nc2cccc(C(=O)NCC(C)(C)N3CCOCC3)c2)cc1F,·,-5.0,-1.1,2.8,2.8,8.7
COCCN(C(=O)COC(=O)Cc1coc2cc(C)ccc12)c1c(N)n(Cc2ccccc2)c(=O)[nH]c1=O,·,6.8,1.1,-0.3,3.0,-6.8
COC(=O)[C@]12C[C@H](CC(=O)N3CCSCC3)C(=O)N(Cc3ccc(Cl)cc3Cl)C1=C[C@H](C(C)(C)C)O[C@@H]2C,·,8.6,-5.2,2.2,-4.3,·
CC[n+]1c(/C=C/N(C)c2ccccc2)n(-c2ccccc2)c2ccc(-c3nc4ccccc4s3)cc21,·,·,·,·,·,36.4*
Cc1nn(-c2ccccc2)c2nc(-c3ccco3)cc(C(=O)O)c12,-5.8,16.4*,4.8,16.2,14.0,2.5
CC(=O)NC1Sc2ccccc2N=C1c1ccccc1 (configuration not stated),-2.4,-0.5,1.3,25.6*,2.7,-12.6

# Assay outcomes deposited in PubChem BioAssay by The Scripps Research Institute Molecular Screening Center.
